# Experimental data as given in ChEMBL document CHEMBL3784943, “Structure based medicinal chemistry-driven strategy to design substituted dihydropyrimidines as potential antileishmanial agents” (Eur J Med Chem, 2016).
# Test system: Leishmania major
# Test: Antileishmanial activity against Leishmania major promastigotes after 72 hrs by Neubauer chamber counting
# Format: functional, organism-based
# Conditions: not given; call rule not given here
row,IC50 [µg/mL],SMILES
1,0.71,COc1cc(C2NC(=O)NC(C)=C2C(C)=O)ccc1O (configuration not stated)
2,0.53,CC1=C(C(=O)Nc2ccc(C(=O)/C=C/c3ccc(O)cc3)cc2)C(c2ccc(C)cc2)NC(=S)N1 (configuration not stated)
3,0.67,CC(=O)C1=C(CNc2ccc(C(=O)/C=C/c3cccc([N+](=O)[O-])c3)cc2)N(C)C(=O)NC1c1ccccc1 (configuration not stated)
4,0.51,CC1=C(C(=O)Nc2ccc(C(=O)/C=C/c3ccc(O)cc3)cc2)C(c2cccc(O)c2)NC(=S)N1 (configuration not stated)
5,0.63,CC(=O)C1=C(C)N(C)C(=O)NC1c1ccccc1 (configuration not stated)
6,0.73,CC1=C(C(=O)/C=C/c2cccc([N+](=O)[O-])c2)C(c2ccccc2)NC(=O)N1C (configuration not stated)
7,0.54,CC(=O)C1=C(CNc2ccc(C(=O)/C=C/c3ccccc3)cc2)N(C)C(=O)NC1c1ccccc1 (configuration not stated)
8,0.51,CC(=O)C1=C(CNc2ccc(C(=O)/C=C/c3ccc(O)cc3)cc2)N(C)C(=O)NC1c1ccccc1 (configuration not stated)
9,0.65,CC1=C(C(=O)Nc2ccc(C(=O)/C=C/c3cccc([N+](=O)[O-])c3)cc2)C(c2ccc(C)cc2)NC(=S)N1 (configuration not stated)
10,0.89,CC(=O)C1=C(C)NC(=O)NC1c1cccc(C)c1 (configuration not stated)
11,0.69,COc1ccc(C2NC(=O)NC(C)=C2C(C)=O)cc1 (configuration not stated)
12,0.95,COCC1=C(C(=O)OC)C(c2cccc([N+](=O)[O-])c2)NC(=O)N1 (configuration not stated)
13,0.71,CC(=O)C1=C(CNc2ccc(C(=O)/C=C/c3ccc(N(C)C)cc3)cc2)N(C)C(=O)NC1c1ccccc1 (configuration not stated)
14,0.59,CC1=C(C(=O)/C=C/c2ccc(O)cc2)C(c2ccccc2)NC(=O)N1C (configuration not stated)
15,0.47,CC(=O)C1=C(CNc2ccc(C3=NNC(c4ccc(O)cc4)C3)cc2)N(C)C(=O)NC1c1ccccc1 (configuration not stated)
16,0.63,CCOC(=O)C1=C(C)NC(=S)NC1c1ccc(C)cc1 (configuration not stated)
17,0.58,CC1=C(C(=O)Nc2ccc(C(=O)/C=C/c3cccc([N+](=O)[O-])c3)cc2)C(c2cccc(O)c2)NC(=S)N1 (configuration not stated)
18,0.61,CC(=O)C1=C(C)NC(=O)NC1c1ccccc1 (configuration not stated)
19,0.99,CCOC(=O)C1=C(C)NC(=O)NC1c1ccccc1 (configuration not stated)
20,0.65,CCOC(=O)C1=C(C)NC(=S)NC1c1cccc(O)c1 (configuration not stated) [MONASTROL]
21,0.67,CC(=O)C1=C(C)NC(=O)NC1c1cccc([N+](=O)[O-])c1 (configuration not stated)
22,0.78,CC(=O)C1=C(C)NC(=S)NC1c1ccccc1 (configuration not stated)
23,0.63,CC1=C(C(=O)/C=C/c2ccc(Cl)cc2)C(c2ccccc2)NC(=O)N1C (configuration not stated)
24,0.53,CC(=O)C1=C(CNc2ccc(C(=O)/C=C/c3ccc(Cl)cc3)cc2)N(C)C(=O)NC1c1ccccc1 (configuration not stated)

# Test system: Leishmania donovani
# Test: Antileishmanial activity against Leishmania donovani promastigotes after 72 hrs by Neubauer chamber counting
# Format: functional, organism-based
# Conditions: not given
# Procedure, shortened: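 Clinical isolate promastigotes grown at 24 °C in medium 199 with 10% fetal bovine serum, HEPES, sodium bicarbonate, penicillin and streptomycin. Cultures harvested after 6–7 days, washed three times in PBS, resuspended at 2 × 10^6 cells/mL and exposed to serial compound dilutions for 72 h at 24 °C with shaking. Amphotericin B positive control, DMSO negative control. Run in triplicate; IC50 from live-cell counts.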
row,IC50,SMILES
1,Not Active,CC1=C(C(=O)Nc2ccc(C(=O)/C=C/c3ccc(O)cc3)cc2)C(c2ccc(C)cc2)NC(=S)N1 (configuration not stated)
2,Not Active,CC1=C(C(=O)/C=C/c2cccc([N+](=O)[O-])c2)C(c2ccccc2)NC(=O)N1C (configuration not stated)
3,Not Active,CC1=C(C(=O)Nc2ccc(C(=O)/C=C/c3cccc([N+](=O)[O-])c3)cc2)C(c2ccc(C)cc2)NC(=S)N1 (configuration not stated)
4,Not Active,CC(=O)C1=C(CNc2ccc(C(=O)/C=C/c3ccc(N(C)C)cc3)cc2)N(C)C(=O)NC1c1ccccc1 (configuration not stated)
5,Not Active,CC1=C(C(=O)/C=C/c2ccc(O)cc2)C(c2ccccc2)NC(=O)N1C (configuration not stated)
6,Not Active,CC1=C(C(=O)Nc2ccc(C(=O)/C=C/c3cccc([N+](=O)[O-])c3)cc2)C(c2cccc(O)c2)NC(=S)N1 (configuration not stated)
7,Not Active,CC1=C(C(=O)/C=C/c2ccc(Cl)cc2)C(c2ccccc2)NC(=O)N1C (configuration not stated)

# Same assay, conditions: Leishmania donovani, 72 h; read-out: IC50
row,IC50 [µg/mL],SMILES
1,> 100,CC(=O)C1=C(CNc2ccc(C(=O)/C=C/c3cccc([N+](=O)[O-])c3)cc2)N(C)C(=O)NC1c1ccccc1 (configuration not stated)
2,5.58,CC1=C(C(=O)Nc2ccc(C(=O)/C=C/c3ccc(O)cc3)cc2)C(c2cccc(O)c2)NC(=S)N1 (configuration not stated)
3,> 100,CC(=O)C1=C(CNc2ccc(C(=O)/C=C/c3ccccc3)cc2)N(C)C(=O)NC1c1ccccc1 (configuration not stated)
4,7.5,CC(=O)C1=C(CNc2ccc(C(=O)/C=C/c3ccc(O)cc3)cc2)N(C)C(=O)NC1c1ccccc1 (configuration not stated)
5,1.5,CC(=O)C1=C(CNc2ccc(C3=NNC(c4ccc(O)cc4)C3)cc2)N(C)C(=O)NC1c1ccccc1 (configuration not stated)
6,4.4,CC(=O)C1=C(CNc2ccc(C(=O)/C=C/c3ccc(Cl)cc3)cc2)N(C)C(=O)NC1c1ccccc1 (configuration not stated)
